Assay results reported in ChEMBL document CHEMBL5614410, “Design, Synthesis, and Evaluation of p53Y220C Acetylation Targeting Chimeras (AceTACs)” (J Med Chem, 2024).
Active and inactive are the calls of the source. The rule behind the calls is not given here.

Tests used:
[1] = tested on: CREB-binding protein/Histone acetyltransferase p300/Cellular tumor antigen p53 (Homo sapiens), P04637+Q09472+Q92793 [Y220C]; assay: AceTAC activity at FLAG-tagged p53Y220C mutant (unknown origin) expressed in human NCI-H1299 cells expressing p300/CBP and transfected with p300 siRNA assessed as increase in p53 acetylation at lysine 382 residue at 1 to 10 uM incubated for 24 hrs by western blot analysis; format: cell-based; settings: dose 1-10 µM
Procedure, shortened: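 NCI-H1299 cells stably expressing p53Y220C were given control or p300 siRNA, then treated at 0, 1 or 10 μM for 24 h. Lysates were Western blotted for p53 and p53K382ac. The acetylation level was normalised to vinculin and quantified from two independent experiments.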

[2] = tested on: CREB-binding protein/Histone acetyltransferase p300/Cellular tumor antigen p53 (Homo sapiens), P04637+Q09472+Q92793 [Y220C]; assay: AceTAC activity at FLAG-tagged p53Y220C mutant (unknown origin) expressed in human NCI-H1299 cells expressing p300/CBP assessed as increase in p53 acetylation at lysine 382 residue at 3 uM incubated for 24 hrs by western blot analysis; format: cell-based
Procedure, shortened: (§1)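 NCI-H1299 (p53Y220C) cells were treated at 0.1–10 μM (0.1, 0.3, 1, 3 or 10 μM) for 24 h. Lysates were Western blotted for p53 and p53K382ac, with vinculin as loading control. p53K382ac was normalised to total p53Y220C and quantified from two or three independent experiments.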

[3] = tested on: NUGC-3; assay: Antiproliferative activity against human NUGC-3 cells harboring p53Y220C mutant assessed as inhibition of cell growth incubated for 72 hrs by WST-8 assay; format: functional
Procedure, shortened: (§2)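 BxPC3 or NUGC-3 cells were treated with DMSO or compound over a concentration range for 72 h before the viability read-out. Values are mean ± SD of technical triplicates from three biological experiments.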

[4] = tested on: CREB-binding protein/Histone acetyltransferase p300/Cellular tumor antigen p53 (Homo sapiens), P04637+Q09472+Q92793 [Y220C]; assay: AceTAC activity at FLAG-tagged p53Y220C mutant (unknown origin) expressed in human NCI-H1299 cells expressing p300/CBP assessed as BAX mRNA expression at 3 uM incubated for 24 hrs by RT-PCR analysis; format: cell-based
Procedure, shortened: (§3)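 NCI-H1299 p53Y220C cells were treated with DMSO or compound at 3 μM for 24 h. mRNA of p53-target genes was measured by RT-qPCR, normalised to GAPDH and expressed relative to DMSO control. Values are mean ± SD of three independent experiments.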

[5] = tested on: BXPC-3; assay: Antiproliferative activity against human BXPC-3 cells harboring p53Y220C mutant assessed as inhibition of cell growth incubated for 72 hrs by WST-8 assay; format: functional; procedure, shortened: as §2
[6] = tested on: CREB-binding protein/Histone acetyltransferase p300/Cellular tumor antigen p53 (Homo sapiens), P04637+Q09472+Q92793 [Y220C]; assay: AceTAC activity at FLAG-tagged p53Y220C mutant (unknown origin) expressed in human NCI-H1299 cells expressing p300/CBP assessed as increase in p53 acetylation at lysine 382 residue at 10 uM incubated for 24 hrs by western blot analysis relative to control; format: cell-based; procedure, shortened: as §1
[7] = tested on: CREB-binding protein/Histone acetyltransferase p300/Cellular tumor antigen p53 (Homo sapiens), P04637+Q09472+Q92793 [Y220C]; assay: AceTAC activity at FLAG-tagged p53Y220C mutant (unknown origin) expressed in human NCI-H1299 cells expressing p300/CBP assessed as increase in p53 acetylation at lysine 382 residue at 10 uM pretreated for 2 hrs with p300/CBP bromodomain binder, 4-(2-(5-(3,5-dimethylisoxazol-4-yl)-2-(3-fluoro-4-methoxyphenethyl)-1H-benzo[d]imidazol-1-yl)ethyl)morpholine followed by incubation with compound for 18 hrs by western blot analysis; format: cell-based
[8] = molecular target: CREB-binding protein/Histone acetyltransferase p300/Cellular tumor antigen p53 (Homo sapiens, UniProt P04637+Q09472+Q92793, Y220C); assay: (§4) AceTAC activity at FLAG-tagged p53Y220C mutant (unknown origin) expressed in human NCI-H1299 cells expressing p300/CBP assessed as increase in p53 acetylation at lysine 382 residue incubated for 24 hrs by western blot analysis; format: cell-based; procedure, shortened: as §1
[9] = tested on: CREB-binding protein/Histone acetyltransferase p300/Cellular tumor antigen p53 (Homo sapiens), P04637+Q09472+Q92793 [Y220C]; assay: as §4; format: cell-based; procedure, shortened: as §1
[10] = Cytotoxicity against human U2OS cells harboring wild type p53 assessed as inhibition of cell growth at 10 uM incubated for 72 hrs by WST-8 assay; format: toxicity, cell-based
Procedure, shortened: (§5)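 U2OS (WT p53) or normal prostate PNT2 cells were treated for 72 h at the indicated concentrations. Viability is mean ± SD of technical triplicates from two biological experiments.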

[11] = tested on: NCI-H1299; assay: Antiproliferative activity against p53-null human NCI-H1299 cells assessed as reduction in cell viability at 0.47 to 15 uM incubated for 3 days by WST-8 assay; format: functional, cell-based; settings: dose 0.47-15 µM, time 3.0 day
Procedure, shortened: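 p53-null NCI-H1299 cells were exposed to compound across the concentration series for 72 h before the viability read-out. Data are mean ± SD from three independent experiments.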

[12] = tested on: CREB-binding protein/Histone acetyltransferase p300/Cellular tumor antigen p53 (Homo sapiens), P04637+Q09472+Q92793 [Y220C]; assay: AceTAC activity at FLAG-tagged p53Y220C mutant (unknown origin) expressed in human NCI-H1299 cells expressing p300/CBP assessed as upregulation of GADD45A mRNA expression at 3 uM incubated for 24 hrs by RT-PCR analysis; format: cell-based; procedure, shortened: as §3
[13] = tested on: CREB-binding protein/Histone acetyltransferase p300/Cellular tumor antigen p53 (Homo sapiens), P04637+Q09472+Q92793 [Y220C]; assay: AceTAC activity at FLAG-tagged p53Y220C mutant (unknown origin) expressed in human NCI-H1299 cells expressing p300/CBP assessed as upregulation of p21 mRNA expression at 3 uM incubated for 24 hrs by RT-qPCR analysis; format: cell-based; procedure, shortened: as §3
[14] = tested on: CREB-binding protein/Histone acetyltransferase p300/Cellular tumor antigen p53 (Homo sapiens), P04637+Q09472+Q92793 [Y220C]; assay: Induction of interaction between FLAG-tagged p53Y220C mutant (unknown origin) and p300/CBP expressed in human NCI-H1299 cells assessed as ternary complex formation at 10 uM incubated for 24 hrs by co-immunoprecipitation analysis; format: cell-based
Procedure, shortened: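 NCI-H1299 p53-null and p53Y220C cells were treated with DMSO or compound at 10 μM for 24 h. p53-FLAG pull-down was followed by Western blotting for associated p300. Representative of two independent experiments.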

[15] = Cytotoxicity against human PNT2 cells assessed as inhibition of cell growth at 10 uM incubated for 72 hrs by WST-8 assay; format: toxicity, cell-based; procedure, shortened: as §5
[16] = tested on: NCI-H1299; assay: Inhibition of colony formation in human NCI-H1299 cells expressing p53Y220C mutant at 1 uM incubated for 14 days by crystal violet staining based analysis; format: functional, cell-based; settings: time 14.0 day
Procedure, shortened: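 Clonogenic assay in NCI-H1299 (p53Y220C) cells exposed to DMSO or 1, 3 or 10 μM for 14 days. Colonies were fixed and stained with crystal violet. Images are representative of two independent experiments.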

[17] = tested on: CREB-binding protein/Histone acetyltransferase p300/Cellular tumor antigen p53 (Homo sapiens), P04637+Q09472+Q92793 [Y220C]; assay: Induction of interaction between FLAG-tagged p53Y220C mutant (unknown origin) and p300/CBP expressed in human NCI-H1299 cells at 10 uM pretreated for 2 hrs with p53Y220C mutant binder, PK9328 followed by incubation with compound for 18 hrs by co-immunoprecipitation analysis; format: cell-based
Procedure, shortened: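 NCI-H1299 (p53Y220C) cells were pretreated for 2 h with a 10 μM p53Y220C binder or a 10 μM p300 binder, then given compound at 3 μM for 18 h. p53-FLAG pull-down was followed by Western blot analysis.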

[18] = tested on: CREB-binding protein/Histone acetyltransferase p300/Cellular tumor antigen p53 (Homo sapiens), P04637+Q09472+Q92793 [Y220C]; assay: AceTAC activity at FLAG-tagged p53Y220C mutant (unknown origin) expressed in human NCI-H1299 cells expressing p300/CBP assessed as stabilization of protein by measuring increase in aggregation temperature at 100 uM incubated for 1 hr at 32 to 50 degC by CETSA analysis; format: cell-based
Procedure, shortened: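 For CETSA, NCI-H1299 (p53Y220C) stable cells were treated with DMSO or 100 μM compound for 1 h, then heated at 32 to 50 °C. Soluble p53 was detected by Western blot. Representative of at least two independent experiments.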

[19] = Toxicity in Swiss albino mouse assessed as tolerability at 50 mg/kg, ip measured for 8 hrs; format: organism-based; settings: in vivo

CCn1c2ccc(CNCCOCCOCCOCCC(=O)NCCOc3ccc(CCc4nc5cc(-c6c(C)noc6C)ccc5n4CCN4CCOCC4)cc3F)cc2c2ccc(-c3cc(C)cs3)cc21
Activity [1]: inactive | Activity [2]: Active | GI50 [3]: 1.83 µM | Activity [4]: inactive | GI50 [5]: 2.16 µM | Activity [6]: 235% | Activity [7]: inactive | EC50 [8]: 1.52 µM | Activity [9]: Dose-Dependent Effect | inhibition at 72 h, 10 µM [10]: 30% | Activity [11]: inactive | Activity [12]: Active | Activity [13]: Active | Activity [14]: Active | inhibition at 72 h, 10 µM [15]: ~30% | inhibition [16]: Active | Activity [17]: inactive | ΔTm [18]: 4.3 °C | Activity [19]: Non-Toxic
